# zfTRPN1 agonist – zebrafish TRPN1 channel agonists, primary screen, cell-based, HEK293, calcium fluorescence; HEK293 zebrafish TRPN1-YFP, Fluo-8 calcium fluorescence; 100% = response to 87 µM carbachol; activation, % at 3 µM; hit rate 0.18% among 220,000; AID 1424, 2008;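 active means activation above its plate's cutoff, the mean activation of test wells on that plate plus 3 SD, cut at about 19% in these data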;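 further: 0% = DMSO alone and 100% = 87 µM carbachol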
#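 Material: zebrafish TRPN1-YFP in HEK293 cells. Doses: one dose of 3 µM, 0.3% DMSO. Incubation: dye 1 h 37 °C plus 30 min RT. Measured by: intracellular calcium fluorescence with Fluo-8.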
# TRPML3 ag – human TRPML3 channel agonists, primary screen, cell-based, HEK293 TRPML3-YFP, Fluo-8 calcium fluorescence, 3 µM; hit rate 0.29% among 220,000; activation, % at 3 µM; Mucolipin-3 (Homo sapiens), Q8TDD5; 100% = the carbachol control signal;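 active means activation above its plate's cutoff, the mean activation of the plate's test wells plus 3 SD, cut at about 12% in these data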;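 further: 0% = DMSO only wells and 100% = carbachol wells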
#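 Material: HEK293 cells stably carrying human TRPML3-YFP; compound dosing: single dose, 3 µM final nominal compound, 0.3% DMSO final; incubation: 1-h 37 °C dye load, 5-s basal, 120-s post-compound reads; technique: Fluo-8 intracellular calcium fluorescence, excitation 470-495 nm, emission 515-575 nm; read-out basis: percent activation from peak-to-basal fluorescence ratio, scaled between DMSO and carbachol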
# V1aR counter – agonists of human V1a receptor, primary screen, counter-screen for OXTR agonist project, fluorescence, CHO-V1R cells; Vasopressin V1a receptor (Homo sapiens), P37288; Fluo-8 calcium fluorescence, agonist mode; 0% DMSO, 100% 3 nM vasopressin; hit rate 0.25% among 320,000; activation, % at 3 µM; AID 2797, 2010;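 active means activation above the mean activation of all tested compounds plus 3 SD, per screening run, cut at about 20% in these data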;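 further: signal is peak over basal fluorescence ratio across a 100 second FLIPR read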
# Target sequence (P37288 whole entry, looked up): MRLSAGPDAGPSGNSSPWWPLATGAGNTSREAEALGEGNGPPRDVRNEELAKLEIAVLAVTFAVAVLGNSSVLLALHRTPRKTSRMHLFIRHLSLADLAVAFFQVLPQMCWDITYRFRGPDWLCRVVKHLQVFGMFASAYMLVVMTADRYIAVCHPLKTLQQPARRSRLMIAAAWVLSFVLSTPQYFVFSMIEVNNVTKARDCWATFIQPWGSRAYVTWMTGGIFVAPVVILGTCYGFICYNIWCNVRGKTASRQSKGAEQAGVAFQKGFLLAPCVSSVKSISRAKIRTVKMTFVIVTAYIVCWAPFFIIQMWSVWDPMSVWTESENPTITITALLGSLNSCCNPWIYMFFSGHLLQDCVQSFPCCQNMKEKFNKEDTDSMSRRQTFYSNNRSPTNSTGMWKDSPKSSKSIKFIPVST
# OXTR potentiate – human OXTR potentiators, primary screen, fluorescence, CHO-OTR cells, Fluo-8 calcium | Oxytocin receptor (Homo sapiens), P30559 | Fluo-8 calcium fluorescence, potentiator mode; 0% = oxytocin EC15, 100% = EC100 | activation, % at 3 µM | hit rate 0.061% among 320,000;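 active means activation above that plate's cutoff, the mean activation of tested compounds plus 3 SD, cut at about 6.6% in these data, passing the limit was not always enough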;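 further: 100% uses oxytocin at 75 nM as the full agonist control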
#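 Assay system: CHO cell line stably expressing human OTR. Reagent: EC15 oxytocin agonist. Dosing: single dose, 3.0 µM nominal final compound concentration. Timing: compound 6 min at room temperature before oxytocin, 100 s read. Signal: kinetic Fluo-8 calcium fluorescence. Controls: oxytocin EC15 low and EC100 high.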
# OXTR agonist – human OXTR agonists, primary screen, fluorescence, CHO-OTR cells, Fluo-8 calcium; Oxytocin receptor (Homo sapiens), P30559; Fluo-8 calcium fluorescence; normalized: DMSO 0%, oxytocin 100%; activation, % at 3 µM; hit rate 0.32% among 320,000; AID 2435, 2010;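 active means activation above the mean of all tested compounds plus 3 SD, cutoff set per screening run, cut at about 20% in these data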;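 further: peak over basal fluorescence ratio from a 100 s FLIPR kinetic read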
# The depositor's hits bear a star; . = no result shown; ! = a repeat was not active. A selection: hits, their analogues and other compounds. The true share with any hit is near 0.55%.
SMILES,zfTRPN1 agonist,TRPML3 ag,V1aR counter,OXTR potentiate,OXTR agonist
Cc1ccc(SC/C(O)=C(\C#N)c2nc3ccccc3s2)cc1,0.7,1.0,8.4,-29.9,11.2
O=C(CCNC(=O)c1ccc([N+](=O)[O-])cc1)Oc1ccc(F)c(F)c1,.,.,1.0,-4.8,1.9
O=C1SCCC1NS(=O)(=O)c1ccc([N+](=O)[O-])cc1 (stereo not drawn),.,.,1.6,25.7*,0.8
C/C(=N\NC(=O)C1(C)CC1(Br)Br)c1ccc(NC(=O)c2ccc(C)o2)cc1 (stereo not drawn),1.7,-0.7,1.8,-13.1,3.4
Cc1cccc(CC2CC(=O)N(c3ccccc3)C2=O)c1 (stereo not drawn),-0.4,0.1,-0.1,4.8,-0.4
CCN1CCN(C(=O)C(C)Sc2nc3nc(C)cc(C)n3n2)CC1 (stereo not drawn),.,.,1.4,-4.0,-0.2
CN(C)c1ccc(/C=C/c2cc[n+]([O-])cc2)cc1,14.8,11.9*,20.0,-6.8,18.4
N#CC(C#N)=C1C=C2C=C(N3CCOCC3)CCC2CC1 (stereo not drawn),169.4*,73.9*,.,.,.
Cc1ccc(C(=O)NNC(=S)NC(=O)c2ccc(Cl)cc2)cc1,142.8*,83.0*,81.4*,-13.1,91.3*
Cc1cc(=O)oc2cc(OC(=O)CCCCCN3C(=O)c4ccccc4C3=O)ccc12,0.3,0.5,4.7,-1.8,0.4
CC(C)Cc1ccc(C(C)C(=O)Nc2ccccc2O)cc1 (stereo not drawn),46.1*,22.2*,39.8*,-34.5,42.0*
COCCN1C(=O)C(=O)/C(=C(/O)c2ccc(S(=O)(=O)N3CCOCC3)cc2)C1c1cccc([N+](=O)[O-])c1 (stereo not drawn),.,.,0.1,-6.9,2.8
Cc1csc(NC(=O)CSc2nnc(NC(=O)COc3ccccc3)s2)n1,2.1,0.9,-0.6,-7.9,-1.4
O=C(C[C@H]1C/C=C\C[C@H](Cc2ccc(F)cc2)C(=O)O[C@@H](c2ccccc2)CNC1=O)N[C@H](CO)Cc1ccccc1,.,.,59.8*,-8.0,44.6*
COc1ccc(S(=O)(=O)Nc2ccc(N3CCOCC3)cc2)cc1,.,.,2.7,-12.0,1.7
CCOc1ccc(-n2cnnn2)cc1S(=O)(=O)NC1CC1,0.2,0.4,-0.3,-6.0,0.9
O=C1c2ccccc2S(=O)(=O)c2cc(C(=O)N(c3ccccn3)c3ccccn3)ccc21,35.1*,75.5*,89.3*,-11.0,87.7*
CS(=O)(=O)Nc1ccc(C(=O)NCc2ccccn2)cc1,0.2,0.8,0.1,-1.6,0.3
Cc1ccc(NC(=O)c2ccccc2NS(=O)(=O)c2ccc(Cl)s2)cc1,26.8*,12.9*,8.7,-11.6,14.5
CC(C)=C(C#N)c1nc2ccccc2s1,17.2,8.3,39.8*,-6.4,36.5*
Cc1onc(-c2ccccc2)c1C(=O)NNC(=S)NC(=O)/C=C/c1ccccc1,4.0,1.6,46.5*,-8.7,35.2*
COc1ccc(C(=O)NC(=S)NNC(=O)c2cccc(C)c2)cc1,.,.,94.7*,-19.3,69.9*
COc1ccc(C(=O)NNC(=S)NC(=O)c2ccc(F)cc2)cc1Br,.,.,75.6*,-24.1,68.0*
Cc1ccc(NS(=O)(=O)c2ccc(C(=O)NCc3ccccn3)cc2)cc1,.,.,30.9*,-16.0,25.0*
CCOC(=O)[C@@H]1[C@H]2COc3cc(OC)ccc3[C@@H]2N2C(=O)N(c3ccc(F)cc3)C(=O)[C@@]12C,.,.,-0.2,-3.9,-0.2
SMILES,zfTRPN1 agonist,TRPML3 ag,V1aR counter,OXTR potentiate,OXTR agonist
COc1cccc(CNCc2ccc(OC)cc2OC)c1,.,.,2.7,-1.1,2.4
CCOC(=O)/C(=C\C=C1/Sc2ccccc2N1CC)C(C)=O,29.9*,19.9*,40.4*,-12.1,59.6*
CNc1ccc2c3c(cccc13)C(=O)N(C)C2=O,.,.,313.8*,-26.5,192.0*
Cn1c(COc2ccccc2)nnc1SCC(=O)NC1CCCC1,.,.,-0.5,-0.6,0.8
COc1ccccc1-c1ccc(/C=C2/C=C(C)OC2=O)o1,-0.1,1.0,1.0,-15.5,1.0
CCN1CCN(C2=CC3=CC(=C(C#N)C#N)CCC3CC2)CC1 (stereo not drawn),395.3*,310.2*,.,.,.
c1ccc2cc(C3CCCCC3)ncc2c1,.,.,-0.4,-0.1,0.6
COc1cc(C(=O)NC(=S)NNC(=O)c2cnccn2)cc(OC)c1OC,0.3,0.2,-0.5,-0.8,0.2
O=C(Nc1nnc(C(F)(F)F)s1)c1ccc(Br)s1,28.7*,19.3*,9.2,-8.5,19.3
CC(=O)NNC(=S)NC(=O)c1ccc(C)cc1,0.4,0.4,0.6,-5.1,-0.9
COC(=O)c1sc(-c2ccc(Cl)cc2)cc1NC(=O)/C=C/C(=O)O,1.6,0.4,15.4,-17.4,21.8*
CC(CCC(C)C(C)(C)C)[C@@H]1CC[C@H]2C3C[C@H](OS(O)(=S)=S)[C@H]4C[C@H](OS(O)(=S)=S)[C@@H](OS(O)(=S)=S)C[C@]4(C)[C@H]3CC[C@]12C (stereo partly drawn) (tested in a mixture with another compound),.,.,71.0*!,-12.5,58.5*
Cc1cccc(NC(=S)NC(=O)CCc2ccccc2)c1,-1.4,-0.1,-0.6,-9.1,-2.9
COc1ccccc1NC(=S)NC(=O)Cc1ccc(Cl)cc1,.,.,32.7*,-19.8,21.8*
CCN1C(=S)N[C@@H](c2cccs2)C(C(=O)OC)=C1C,.,.,-0.2,-11.0,-1.4
CCOC(=O)/C(=C/C=C1\Sc2cc(C)c(C)cc2N1CC)C(C)=O,31.1*,20.8*,.,.,.
CCCNC(=O)c1ccc(SC)cc1OC,-1.5,-0.2,-1.7,-13.3,-2.4
Cc1cc(C)c(OCC(=O)Nc2ccccc2N2CCOCC2)c(C)c1,24.0*,15.2*,18.3,-12.0,14.1
Cc1cccc(C(=O)NC(=S)NNC(=O)c2ccccc2Cl)c1,34.4*,12.6*,49.5*,-20.8,71.5*
O=C(Nc1ccccn1)c1ccc2c(c1)S(=O)(=O)c1ccccc1C2=O,1.6,0.9,0.4,-5.7,2.3
